HCV core dimer: inhibitors of HCV core protein dimerization, primary screen, biochemical, TR-FRET, high-throughput; TR-FRET GST/Flag-core106 dimerization, 1536-well; inhibition, % at 5 µM; 0.33% of 300,000 active; AID 1899, 2009;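 active = inhibition above the mean of all tested compounds plus 3 SD, set per screening campaign, cut at about 45% in these data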
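Test system: GST/Flag-tagged HCV core106 proteins; Medium: KF-containing HEPES buffer, pH 7.45, DTT, CHAPS, BSA; Times: compound-protein-antibody incubation 4 h at 22.5 °C; Detection: TR-FRET 671 and 617 nm emission; Benchmarks: wells lacking GST-core106 and wells with excess unlabelled core106.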
NS3 helicase inh: inhibitors of HCV NS3 helicase, primary screen, biochemical, Cy5 molecular beacon fluorescence | 0.56% of 290,000 active | NS3 helicase DNA unwinding | inhibition, % at 10.9 µM | Hepatitis C virus NS3 helicase | AID 1800, 2009;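 active = inhibition above the mean of all tested compounds plus 3 SD, set per campaign, cut at about 35% in these data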;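 note: 0% = DMSO wells and 100% = thioflavine S control wells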
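Test system: hepatitis C virus NS3 helicase domain fragment enzyme. Also added: annealed dual-labelled DNA beacon duplex, ATP-started. Timing: 60 min unwinding reaction at 25 °C after ATP addition. Technique: Cy5 fluorescence. Measure: % inhibition of unwinding.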
Tb MetRS inh: T. brucei MetRS inhibitors, primary screen, biochemical, luminescence; purified T. brucei MetRS, ATP depletion, Kinase-Glo luminescence; AID 624268, 2012; 0.4% of 360,000 active; methionyl-tRNA synthetase (Trypanosoma brucei brucei); inhibition, % at 11.9 µM;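 active = inhibition above a per-plate cutoff of the control wells' mean inhibition plus 3 SD, cut at about 5.5% in these data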;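 note: 0% = DMSO wells median and 100% = median of wells with control inhibitor compound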
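Dosing: 11.9 µM single point; system: parasite MetRS enzyme; technique: luminescence of leftover ATP; times: 15 min enzyme-compound preincubation, 2 h reaction, 10 min detection, 25 °C; replicates: each compound tested once; read-out basis: percent inhibition relative to median high and low control wells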
Lipid droplet: inhibitors of hepatocyte lipid droplet formation, primary screen, imaging, high-throughput imaging, BODIPY stain; AML12 mouse hepatocytes, oleate lipid droplets; inhibition, % at 6.5 µM; 0.4% of 240,000 active; AID 1656, 2009;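 active = lipid droplet intensity inhibited by at least 50%, with more than 500 cells counted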
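Assay system: AML12 mouse liver cells | Compound dosing: One dose, 6.5 µM compound | Read-out basis: Droplet intensity reduction, % inhibition | Measured by: Fluorescence imaging, 20x objective, two fields per well | Schedule: Overnight treatment with compound plus oleate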
NS3 helicase cf: HCV NS3 helicase inhibitors, retest, confirmation, biochemical, Cy5 molecular beacon fluorescence, triplicate | shares compounds with NS3 helicase inh | NS3 helicase DNA unwinding | 31% of 1,600 active | AID 1943, 2009 | inhibition, % at 10.9 µM;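 active = inhibition above the mean of all tested compounds plus 3 SD, cutoff set per campaign, cut at about 36% in these data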
FID counter trip: compounds displacing fluorescent DNA intercalator, artefact control for HCV NS3 helicase inhibitor project, biochemical, FID fluorescence, triplicate. shares compounds with NS3 helicase inh. DNA fluorescent intercalator displacement. inhibition, % at 7.9 µM. 4% of 1,600 active. AID 1945, 2009; in the data active = inhibition above about 37%;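 note: 0% = vehicle and 100% = reference compound; higher means more displacement of ethidium bromide from the DNA hairpin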
* hit, by the source's call; . = not tested or not shown. Most compounds without a hit are left out; they make up all but 1.3% or so of the library.

SMILES	HCV core dimer	NS3 helicase inh	Tb MetRS inh	Lipid droplet	NS3 helicase cf	FID counter trip
CCOc1ccc2nc(NC(=O)CC3Oc4ccccc4NC3=O)sc2c1 (stereo not drawn)	6	-7	0	3	.	.
Cc1ccc(C(=O)Nc2ccc3c(c2)OCO3)cc1	17	38*	0	7	-18	1
CCCCOc1[nH]c2nc(-c3ccco3)n(Cc3ccco3)c(=N)c2c1C#N	8	39*	0	3	13	19
Cc1c(NC(=O)CN2C(=O)NC3(CCCC3)C2=O)c(=O)n(-c2ccccc2)n1C	-2	36*	-1	2	-4	16
Oc1cccc(Nc2ccccc2)c1	.	.	0	.	.	.
COc1ccc(-c2oc(NC(C)=O)c(C#N)c2-c2ccc(OC)cc2)cc1	14	-7	-1	-28	.	.
COc1ccc(NS(=O)(=O)c2cccc(C(=O)NNC(=O)NCCCl)c2)cc1	-3	69*	-1	2	-14	-6
CC(/C=C1\SC(=S)N(CC(=O)O)C1=O)=C\c1ccccc1	16	18	0	-5	.	.
CCOc1ccc(CCNC(=O)COC(=O)COc2cc(C)cc(C)c2)cc1OCC	1	.	0	.	.	.
Cc1ccc(C(=O)Nc2ccc(C(=O)N3CCCCC3C)cc2)cc1 (stereo not drawn)	1	3	0	8	.	.
CNC(=O)CSc1nc2sccc2c(=O)n1-c1ccccc1	29	2	-1	10	.	.
CCN(CC(=O)Nc1ccc(OC)cc1)C(=O)CCS(=O)(=O)c1ccc(C)cc1	2	-15	0	-4	.	.
CCCCn1nnnc1C1(C)CCC(=O)N1c1ccc(N2CCOCC2)cc1 (stereo not drawn)	.	.	-1	.	.	.
CN(Cc1cccs1)C(=O)/C=C/c1ccccc1[N+](=O)[O-]	3	61*	0	6	-10	9
N#CCSc1nc2sccc2c(=O)n1-c1ccccc1	21	37*	0	5	-16	6
Cc1noc(C)c1NC(=O)N1C[C@H](O)COC[C@H]2O[C@@H](CC(=O)NCC3CCCCC3)CC[C@@H]21	.	.	0	.	.	.
Cc1cc(C)nc(OC(C(=O)O)C(OCc2ccccc2)(c2ccccc2)c2ccccc2)n1 (stereo not drawn)	-14	37*	-2	.	74*	-40
CC1=C(C#N)C(=O)NC(=O)/C1=C\c1ccc(-c2ccc(C)cc2[N+](=O)[O-])o1	.	40*	0	-35	63*	49*
COc1ccc(OCCN2CCCC2)cc1Nc1nnc(Cl)c(Nc2ccccc2S(C)(=O)=O)n1	.	.	0	.	.	.
COc1ccc(/C=C/c2nc3ccccc3c(=O)n2-c2cccc(C(=O)O)c2)cc1	-5	41*	-1	-5	6	-39
Cc1cc(C)n2nc(SCC(=O)Nc3ccc(O)cc3)nc2n1	-3	-8	-1	-5	.	.
Cn1c(SCc2nc3ccccc3[nH]2)nnc1-c1cccnc1	1	-5	0	.	.	.
CC(C)(C)OC(=O)N1CCN(C(c2ccnc3ccccc23)c2nnnn2-c2ccc3c(c2)OCCO3)CC1 (stereo not drawn)	.	.	-1	.	.	.
COc1ccc(Cl)cc1NC(=O)c1ccco1	2	6	-2	-1	.	.
CCOC(=O)C(=CNc1cc(Cl)c(-c2ccco2)c(Cl)c1)C(=O)OCC	4	46*	-1	-25	-5	-20
SMILES	HCV core dimer	NS3 helicase inh	Tb MetRS inh	Lipid droplet	NS3 helicase cf	FID counter trip
Cc1ccc(N2NC(=O)/C(=C/c3ccc(-c4ccc(Cl)c(C(=O)O)c4)o3)C2=O)cc1	-9	33	-1	9	.	.
O=C(Nc1ccccc1C(=O)NC(Cc1c[nH]c2ccccc12)C(=O)O)c1ccccc1 (stereo not drawn)	0	40*	-1	2	42*	-36
Cc1ccc(-n2cccc2/C=C2\C(=N)N3N=C(C(C)C)SC3=NC2=O)cc1	21	42*	0	0	35	-28
NNS(=O)(=O)c1ccc2c(c1)Cc1cc(S(=O)(=O)NN)ccc1-2	3	39*	-1	10	-17	2
COc1ccc(NC(=O)CC2C(=O)N(C)C(=S)N2Cc2ccco2)cc1 (stereo not drawn)	-9	10	0	-6	.	.
O=C1/C(=C/c2cccc(F)c2)SC(=S)N1NS(=O)(=O)c1ccccc1	3	37*	1	23	70*	-7
CC(=O)Oc1ccc2c(c1)C(=O)CCCCCC(=O)O2	.	.	0	.	.	.
COc1ccccc1COc1ccc2c(C)c(CC(=O)O)c(=O)oc2c1C	10	48*	-1	-12	15	-21
CCOC(=O)c1nc(-c2ccc(OC)c(OC)c2)cnc1C#N	-8	-3	0	-5	.	.
COC(=O)C(NS(C)(=O)=O)(c1c(C)[nH]c2ccccc12)C(F)(F)F (stereo not drawn)	0	7	-1	.	.	.
C/C(=C\C(=O)c1ccc(Cl)cc1)Nc1ccc(Br)cc1	8	47*	0	.	0	8
COc1cccc(NC(=O)C(=O)NCc2ccncc2)c1	-6	-10	0	6	.	.
CNCC(=O)Nc1c(C)n[nH]c1C	-4	40*	0	27	4	15
C[C@@H](NC(=O)[C@@H]1CCCN1C(=O)OC(C)(C)C)c1ccccc1	.	.	-1	.	.	.
O=S(=O)([N-]c1nc2ccccc2nc1-n1cc[n+](Cc2ccccc2)c1)c1ccc(Cl)cc1	10	37*	0	5	-2	-33
COc1ccccc1CNc1nc(NCC2CC2)nc2ccsc12	.	.	0	.	.	.
CCOC(=O)C(NC(=O)NCc1ccc(OC)cc1)(OCC)C(F)(F)F (stereo not drawn)	9	-2	0	20	.	.
Fc1ccc(Nc2nc(N/N=C/c3ccco3)nc(N3CCCCC3)n2)cc1	10	-64	1	19	.	.
O=C(NCCN1CCC(n2c(=O)[nH]c3ccccc32)CC1)c1ccccc1C(F)(F)F	.	.	-1	.	.	.
COC(=O)c1ccc(COc2ccc(C(=O)c3ccccc3)cc2)o1	5	-7	0	-1	.	.
CCN(CC)C(=O)CSC1=N/C(=C/c2ccco2)C(=O)N1c1ccc(OC)c(Cl)c1	51*	38*	0	-16	-9	-28
Cc1nnc(-c2ccco2)c2cn(-c3cccc(Br)c3)nc12	28	39*	-1	40	4	9
